Columns and labels:
[1] = test system: MS2 coat protein; assay: apparent Kd, MS2 coat protein; higher = weaker binding; RNA-MaP array; tryptophan 2.4 mM where present
How it was run: (§1)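 Stalled E. coli RNA polymerase produced the designs on Illumina sequencing-chip clusters. SNAP-549-labelled MS2 coat protein was added from 0.7 or 1.5 nM, doubling to 3 µM, without and then with constant ligand, in 100 mM Tris-HCl pH 7.5, 80 mM KCl, 4 mM MgCl2, BSA, DTT, yeast tRNA and Tween-20. The apparent Kd is the median of filtered per-cluster fits of green signal normalised to red-channel RNA signal and control-cluster median Fmax.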

[2] = test system: MS2 coat protein; assay: apparent Kd, MS2 coat protein; higher = weaker binding; RNA-MaP array; theophylline 2 mM where present
How it was run: as §1

[3] = designed as: ON switch for tryptophan, no ligand
[4] = ligand present: tryptophan, designed as: ON switch for tryptophan
[5] = designed as: OFF switch for tryptophan, no ligand
[6] = ligand present: tryptophan, designed as: OFF switch for tryptophan

| Sequence | apparent Kd [1, 3] | apparent Kd [1, 4] | apparent Kd [1, 5] | apparent Kd [1, 6] | other results |
| --- | --- | --- | --- | --- | --- |
| CAUAUAUAAGCGGCCGCCACUUACUCAUGAGGUAACAACAUGAGGAUCACCCAUGUUUGAGGAUCAAGGACCGGGCUUAUAUAUG | 28.3 nM | 18.3 nM |  |  |  |
| ACAUGAGGAUCACCCAUGUUAAACAGGGUGCGAGGACCGGUACGGCCGCCACUCGGACAUUAUUACGAGUGAAUGGUAACGAUGU |  |  | 19.9 nM | 20 nM |  |
| CUAUAUAUAGCGGCCGCCACUUACUCAUGAGGUAACAACAUGAGGAUCACCCAUGUUUGAGGAUCAAGGACCGGGCUAUAUAUAG | 28.2 nM | 16.7 nM |  |  |  |
| ACAUUGCGCUCGGCCGCCACUGCCUUAUGAUUAUAAGGAUUAAUGAACAUGAGGAUCACCCAUGUCAGGACCGGGAGCGAACCAU | 13.7 nM | 13.4 nM |  |  |  |
| GCAUCCUAGUCGGCCGCCACUGCACGAUCAGUGGCAGAUCGUCAACAUGAGGAUCACCCAUGUAGCAGGACCGGGACUAGGAUGC | 17.6 nM | 24.6 nM |  |  |  |
| CGAUAUAUAGCGGCCGCCACUUACUCAUGAGGUAACAACAUGAGGAUCACCCAUGUUUGAGGAUCAAGGACCGGGCUAUGUAUCG | 27.4 nM | 18 nM |  |  |  |
| CUAUAUUUAUCGGCCGCCACUUACUCAUGAGGUAACAACAUGAGGAUCACCCAUGUUUGAGGAUCAAGGACCGGGAUAAAUAUAG | 27.8 nM | 16.3 nM |  |  |  |
| AGCCACUCGAGUGAUCCUCACGAGUGGCAACGAGGACCGGUACGGCCGCCACUCGAAUAACAUGAGGAUCACCCAUGUUUAUAAU | 93.2 nM | 96.2 nM |  |  |  |
| CGCCACAUGAGGAUCACCCAUGUCUUGGCGCGAGGACCGGUACGGCCGCCACUCGCGUUUCAGUGAGCGCAUGCGUCCUUGGUAU |  |  | 18.3 nM | 26.1 nM |  |
| AAUACCGGAUCGGCCGCCACUGGUUGGCCCUGUGUACAUGAGGAUCACCCAUGUCCAUCCCAAGCCAGGACCGGGAUCUUUGUGU | 16.7 nM | 10.1 nM |  |  |  |
| GUUUAAAGGUCGGCCGCCACUGUAGGAUGUGUUCUUUCACAUGAGGAUCACCCAUGUUGUUAUUAUAGGACCGGGAUUUUAGGAC |  |  | 27.1 nM | 22.4 nM |  |
| UGAUACCAGUCGGCCGCCACUACAUGAGGAUCACCCAUGUAUCCUCAACUGCUAGAUACUAGCAGUAGGACCGGGACUGGUAUCU |  |  | 307 nM | 1150 nM |  |
| AAUAAUAGGUGAUCCUGACGAGUGGCAUAACGAGGACCGGUACGGCCGCCACUCGAACAUGAGGAUCACCCAUGUAGCCACUCGA | 312 nM | 393 nM |  |  |  |
| AAUGUAUGGCACAUGAGGAUCACCCAUGUGCGAGGACCGGUACGGCCGCCACUCGGUCGUGGGUUCUUAUUACUAUACAUUAAUG |  |  | 10.7 nM | 12.3 nM |  |
| GAUAUGGAAACAUGUCAGAUCCUUACCGGUCGAGGACCGGUACGGCCGCCACUCGGAAAUAUUGUACAUGAGGAUCACCCAUGUA |  |  | 13.7 nM | 14.5 nM |  |
| GUUUUGGGAUCGGCCGCCACUACAUGAGGAUCACCCAUGUGGACAAAUAGGGUUUUUAAGCUCGGUAGGACCGGGAUUCGAACAU |  |  | 18.1 nM | 67.5 nM |  |
| GGAUCAGGAUCGGCCGCCACUGAUAGUGAUCCAACGACAUGAGGAUCACCCAUGUACAUUUUAAUCAGGACCGGGAUCAAGUUCC |  |  | 129 nM | 209 nM |  |
| CGAAUAUAGACGGCCGCCACUCUACAAACAUGAGGAUCACCCAUGUUCACAUAGUGGAAACACAUGAGGACCGGGUCAUAGGCAU | 18.5 nM | 14 nM |  |  |  |
| AUAAAUAAGGCGGCCGCCACUAAUAUAUUAAUAUUUUAUAUCCGACAUGAGGAUCACCCAUGUGGUAGGACCGGGCCAAUAAUUA | 26.2 nM | 25.8 nM |  |  |  |
| GGUAUAUAGGCGGCCGCCACUGAUUUUCAUAUAUAUAUAACAUGAGGAUCACCCAUGUAGAUAUACAGGACCGGGCCUAUAUAUU | 14.9 nM | 12.8 nM |  |  |  |
| AUCUUUGGCGAUCUGGGAAAACCAGAUCGACGAGGACCGGUACGGCCGCCACUCGUGUAUAAUAUACAUGAGGAUCACCCAUGUA | 47.5 nM | 30.5 nM |  |  |  |
| AGCCGGAUUACGGCCGCCACUGUAGACGUGACGAAAGUCGCGUCAACAUGAGGAUCACCCAUGUACAGGACCGGGUGGUCAGGCG | 173 nM | 41.2 nM |  |  |  |
| CUAUAAGUACCGGUCCUCAGAUCCUCAUGACGAGGACCGGUACGGCCGCCACUCGAAACAUGAGGAUCACCCAUGUAAUAAUACC |  |  | 35.5 nM | 19.9 nM |  |

| Sequence | apparent Kd [1, 3] | apparent Kd [1, 4] | apparent Kd [1, 5] | apparent Kd [1, 6] | other results |
| --- | --- | --- | --- | --- | --- |
| AAUCGUAAGGCGGCCGCCACUACACAUGAGGAUCACCCAUGUCUCGCAGGCUUGCGUUGGGAUAGUAGGACCGGGCCAGUAAUAA |  |  | 25.1 nM | 21.8 nM |  |
| ACAUGUUGGUGGUAUCUACGAAGGCGGAAACGAGGACCGGUACGGCCGCCACUCGGCGACAUGAGGAUCACCCAUGUGGUUAAAA |  |  | 52.6 nM | 27.5 nM |  |
| CUACAUUUGUAGAAACCGGUCAACAAUAAUCGAGGACCGGUACGGCCGCCACUCGAUGUGAAAUACACAUGAGGAUCACCCAUGU | 15.9 nM | 16.9 nM |  |  |  |
| UUGUGGCGCUCGGCCGCCACUCCGACAUGAGGAUCACCCAUGUUCUACAUGAGGAUCACCCAUGUGAGGACCGGGAGACACUUCC |  |  | 104 nM | 103 nM |  |
| AGAUUCGACACGGCCGCCACUUGUGGUGGAUUAUCCUAUGUCGAACAUGAGGAUCACCCAUGUACAAGGACCGGGUGUUGAGUCU |  |  | 401 nM | 119 nM |  |
| GGAGCUACGUCGGCCGCCACUAGCGGAUAUUACGUGUACAUGAGGAUCACCCAUGUAAUACGGUUUAGGACCGGGACGUAGCUCC |  |  | 17.3 nM | 16.5 nM |  |
| CUACAUUUGUAGAAACCGGUCACCGUUACUCGAGGACCGGUACGGCCGCCACUCGUGUCACGUGAUACAUGAGGAUCACCCAUGU | 37.4 nM | 31.3 nM |  |  |  |
| UGUGUGUGACCAGGAAAUGGUCACACACAGCGAGGACCGGUACGGCCGCCACUCGGCCGUACAUGAGGAUCACCCAUGUCGGGUA | 674 nM | 741 nM |  |  |  |
| UCGUUAUGGUCGGCCGCCACUCGCGGAGAGCAUAGCUCAAACAUGAGGAUCACCCAUGUAUCAUGGAGGACCGGGACCAUAACGU | 31.9 nM | 14 nM |  |  |  |
| UCGUUUUAGUCGGCCGCCACUGUAUGCAUGUUUAACAUGAGGAUCACCCAUGUCCCGUACUAUAACAGGACCGGGACGUAAUAGA | 168 nM | 100 nM |  |  |  |
| AACAUGAGGAUCACCCAUGUUCUCGUGUACCGAGGACCGGUACGGCCGCCACUCGGUUCUCGCGAGGAUGGUCAAAGACUAUCCA | 19.1 nM | 16 nM |  |  |  |
| AGUCACUCGAGGUGAUCUGACGAGUGGCAACGAGGACCGGUACGGCCGCCACUCGAAUAAACAUGAGGAUCACCCAUGUACAAAU | 213 nM | 196 nM |  |  |  |
| GGAUAGGACACGGCCGCCACUGCCUAGGAUACUAGCAACAUUUGGGUACAUGAGGAUCACCCAUGUAGGACCGGGUGUCCUAUCG |  |  | 49.2 nM | 53.9 nM |  |
| UAUAUAUAUCACGAACUGUGGUGUAUGUCUCGAGGACCGGUACGGCCGCCACUCGCGCGGCCUCACAUGAGGAUCACCCAUGUCC |  |  | 89.2 nM | 113 nM |  |
| UUUAUUAUUGACUCGUUAUUGUUUUUGGAUCGAGGACCGGUACGGCCGCCACUCGUGAUAUACAUGAGGAUCACCCAUGUUAGCA | 14.9 nM | 12.8 nM |  |  |  |
| CACGCACGAUCGGCCGCCACUCAUGUAGCUUACAUGAGGAUCACCCAUGUAUUUUCUUUCUUUUAGAGGACCGGGAUCGUGCGUG | 24.9 nM | 16.5 nM |  |  |  |
| AUGGUCGACGAUCUGCGAAAAGCAGAUCGACGAGGACCGGUACGGCCGCCACUCGUGUUUAUUUAACAUGAGGAUCACCCAUGUA | 80.2 nM | 22.3 nM |  |  |  |
| UUAGUAACGACGGCCGCCACUGGAUAUGAACAUGAGGAUCACCCAUGUAGAGAUCCUAGAAUAAACAGGACCGGGUCUGAUAAUA |  |  | 17.2 nM | 53.4 nM |  |
| UUCACAUGAUCUGAAUAUACAGAAAAGAAACGAGGACCGGUACGGCCGCCACUCGUGCCGGAAACAUGAGGAUCACCCAUGUGUU |  |  | 24.2 nM | 22 nM |  |
| AGAGCAUUGACGGCCGCCACUCGUGUCACAUGAGGAUCACCCAUGUGAUGGGUGAUAGCCCGGUUGAGGACCGGGUCAAUGCUCA | 13.7 nM | 19.2 nM |  |  |  |
| AAUCUGUCGGGUGAUACCAGCCUCGGCGCAUCUCACGCUGAACAUGAGGAUCACCCAUGUGGCCCUUGGCAGCACAUGACAAAUC |  |  |  |  | apparent Kd ([2]; designed as: ON switch for theophylline, no ligand): 572 nM; apparent Kd ([2]; ligand present: theophylline, designed as: ON switch for theophylline): 55.1 nM |
| GUAUGGAAACAUACUUGGGUAUCAUGAGAUACCAGUACAGAAAUGUACCCUUGGCAGCUCAAGCAUACAUGAGGAUCACCCAUGU |  |  |  |  | apparent Kd ([2]; designed as: OFF switch for theophylline, no ligand): 18 nM; apparent Kd ([2]; ligand present: theophylline, designed as: OFF switch for theophylline): 27.1 nM |

— the EternaBench riboswitch data
